According to ChEMBL document CHEMBL4837217, “Design, synthesis, in vitro and in vivo biological evaluation of pyranone-piperazine analogs as potent antileishmanial agents” (Eur J Med Chem, 2021):
Activity calls are given as the source filed them. The calls are words filed in the database; no cut-off is given here.

Columns and labels:
Leishmania donovani [1] = assay: Antileishmanial activity against log phase of Leishmania donovani MHOM/IN/80/Dd8 promastigotes assessed as reduction in cell viability at 50 uM incubated for 72 hrs by MTT assay; type: functional
Method in brief: (§1)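 Log-phase luciferase-transfected L. donovani Dd8 promastigotes (M199 + 10% FBS, 24 °C) treated with compounds at 25 and 50 µM in DMSO, with 0.1% DMSO vehicle control. After 72 h, MTT added 4 h. Formazan dissolved in DMSO, read at 570 nm. Percent inhibition reported as mean ± SD of at least three independent experiments in replicate.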

Leishmania donovani [2] = assay: Antileishmanial activity against amastigote stage of Leishmania donovani MHOM/IN/80/Dd8 harboring luciferase gene infected in mouse J774 cells assessed as parasite growth inhibition at 50 uM incubated for 72 hrs by Steady-Glo reagent based luciferase assay; type: functional; details: for inhibition at 50 µM: MHOM/IN/80/Dd8, J774
Method in brief: (§2)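 J774 murine macrophages, 4 × 10⁴ cells/well in RPMI with 10% FBS for 24 h, are infected for 24 h at 37 °C, 5% CO₂ with stationary-phase luciferase-transfected L. donovani Dd8 promastigotes at a 1:8 macrophage:parasite ratio. Compounds are dissolved in DMSO. Luminescence is read after Steady-Glo is added in PBS. IC₅₀ is taken from a four-parameter Hill nonlinear regression. Miltefosine is the reference.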

Leishmania donovani [3] = assay: Antileishmanial activity against log phase of Leishmania donovani MHOM/IN/80/Dd8 promastigotes assessed as reduction in cell viability at 25 uM incubated for 72 hrs by MTT assay; type: functional; method in brief: as §1
Leishmania donovani [4] = assay: Antileishmanial activity against amastigote stage of Leishmania donovani MHOM/IN/80/Dd8 harboring luciferase gene infected in mouse J774 cells assessed as parasite growth inhibition at 25 uM incubated for 72 hrs by Steady-Glo reagent based luciferase assay; type: functional; details: for inhibition at 25 µM: MHOM/IN/80/Dd8, J774; method in brief: as §2
Leishmania donovani [5] = assay: Induction of mitochondrial membrane potential dysfunction in Leishmania donovani MHOM/IN/80/Dd8 promastigotes assessed as cells with mitochondrial depolarization at 50 uM incubated for 72 hrs by JC1 staining based flow cytometry (reference value: 3.63%); type: functional
Leishmania = assay: Antileishmanial activity against Leishmania; type: functional, organism-based
Method in brief: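 Antiamastigote assay: J774 murine macrophages in RPMI + 10% FBS, infected 24 h at 37 °C, 5% CO2 with stationary-phase luciferase-transfected L. donovani Dd8 promastigotes (1:8 macrophage:parasite). Infectivity confirmed by Giemsa staining on parallel slides. Compounds then added and incubated 72 h. Read-out by luciferase luminescence. IC50 from four-parameter Hill nonlinear regression of the dose-response.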

Leishmania donovani [6] = assay: Antileishmanial activity against amastigote stage of Leishmania donovani MHOM/IN/80/Dd8 harboring luciferase gene infected in mouse J774 cells assessed as parasite growth inhibition incubated for 72 hrs by Steady-Glo reagent based luciferase assay; type: functional, organism-based; details: MHOM/IN/80/Dd8, J774, 72 h; method in brief: as §2
Leishmania donovani [7] = assay: Antileishmanial activity against amastigote stage of Leishmania donovani MHOM/IN/80/Dd8 harboring luciferase gene infected in mouse J774 cells assessed as parasite growth inhibition by Giemsa staining based analysis; type: functional, organism-based; details: time 12-72 hrs, TDE = time-dependent effect
Method in brief: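 J774 macrophages are infected for 24 h with stationary-phase luciferase-transfected Dd8 promastigotes at a 1:8 ratio in chamber slides. After compound treatment, cells are fixed and Giemsa-stained, and intracellular amastigotes are counted by microscopy.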

Leishmania donovani [8] = assay: Antileishmanial activity against log phase of Leishmania donovani MHOM/IN/80/Dd8 promastigotes assessed as reduction in cell viability by MTT assay; type: functional, organism-based; details: time 12-72 hrs, TDE = time-dependent effect
[9] = Cytotoxicity against mouse J774 cells assessed as reduction in cell viability incubated for 72 hrs by MTT assay; type: cell-based
Method in brief: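 J774 macrophages seeded at 1 × 10^5 cells/well overnight, then exposed to graded concentrations (7.81–500 µM) for 72 h at 37 °C, 5% CO2. MTT (5 mg/mL) added for 2 h, formazan solubilized in DMSO and read at 570 nm. CC50 taken as 50% viability loss relative to untreated cells.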

Leishmania donovani [10] = assay: Antileishmanial activity against Leishmania donovani MHOM/IN/80/Dd8 infected in BALB/c mouse assessed as reduction in intracellular amastigote burden in liver at 50 mg/kg, ip for 5 days and measured at 1 week post-treatment by Giemsa staining based assay relative to control; type: functional; details: time 12.0 day
Method in brief: (§3)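 Female BALB/c mice (20–25 g), 5/group, infected iv with 2 × 10^7 stationary-phase L. donovani promastigotes. Infection confirmed at 2 wk, then 50 mg/kg ip daily for 5 consecutive days. Vehicle was 5% DMSO. Sacrificed day 7 post-treatment. Giemsa-stained liver/spleen impression smears counted as amastigotes/1000 nucleated cells, expressed as LDU (amastigotes per nucleated cell × organ weight in mg), compared with untreated infected controls.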

Leishmania donovani [11] = assay: Antileishmanial activity against amastigote stage of Leishmania donovani MHOM/IN/80/Dd8 harboring luciferase gene infected in mouse J774 cells assessed as parasite killing at 50 to 100 uM incubated for 72 hrs by Steady-Glo reagent based luciferase assay; type: functional; details: dose 50-100 µM; method in brief: as §2
Leishmania donovani [12] = assay: Antileishmanial activity against Leishmania donovani MHOM/IN/80/Dd8 infected in BALB/c mouse assessed as reduction in intracellular amastigote burden in spleen at 50 mg/kg, ip for 5 days and measured at 1 week post-treatment by Giemsa staining based assay relative to control; type: functional; details: time 12.0 day; method in brief: as §3
Leishmania donovani [13] = assay: Antileishmanial activity against amastigote stage of Leishmania donovani MHOM/IN/80/Dd8 harboring luciferase gene infected in mouse J774 cells assessed as parasite killing incubated for 72 hrs by Steady-Glo reagent based luciferase assay; type: functional, organism-based; details: dose 3.12-50 µM; method in brief: as §2
Leishmania donovani [14] = assay: Antileishmanial activity against Leishmania donovani promastigotes assessed as parasite growth inhibition incubated for 72 hrs by Alamar Blue assay; type: functional, organism-based

Structure (SMILES)	inhibition at 50 µM (Leishmania donovani [1]) [%]	inhibition at 50 µM (Leishmania donovani [2]) [%]	inhibition at 25 µM (Leishmania donovani [4]) [%]	inhibition at 25 µM (Leishmania donovani [3]) [%]	other results
N#Cc1c(N2CCN(c3ccccc3O)CC2)cc(-c2ccc(Br)cc2)c2c1CCSC2	33.3	83.3	71	–	inhibition (Leishmania donovani [3]): inactive
COc1ccccc1N1CCN(c2cc(-c3cccs3)oc(=O)c2C#N)CC1	62.2	71.2	52.2	48.1	–
N#CC(C#N)=NNc1cccc(Cl)c1 [CARBONYL CYANIDE M-CHLOROPHENYLHYDRAZONE]	–	–	–	–	Activity (Leishmania donovani [5]): 95.6%
N#Cc1c(N2CCN(c3ccccc3O)CC2)cc(-c2ccc(Br)cc2)oc1=O	–	35.1	14.5	–	inhibition (Leishmania donovani [1]): inactive; inhibition (Leishmania donovani [3]): inactive
CCn1nc2cc(N/C(C)=C3/C(=O)C=C(C)OC3=O)ccc2c1Cl	–	–	–	–	IC50 (Leishmania): 2480 nM
N#Cc1c(N2CCN(c3ccccc3O)CC2)cc(-c2ccc(Cl)cc2)oc1=O	25	–	–	–	inhibition (Leishmania donovani [2]): inactive; inhibition (Leishmania donovani [3]): inactive; inhibition (Leishmania donovani [4]): inactive
COc1ccc(-c2cc(N3CCN(c4ccccc4O)CC3)c(C#N)c(=O)o2)cc1	86.3	84.4	51.8	78.3	IC50 (Leishmania donovani [6]): 13 µM
COc1ccccc1N1CCN(c2cc(-c3ccc(Br)cc3)oc(=O)c2C#N)CC1	61.2	58.3	43.3	56.6	–
N#Cc1c(N2CCN(c3ccccc3O)CC2)cc(-c2cccs2)c2c1CSC2	4.8	79.3	60.1	–	inhibition (Leishmania donovani [3]): inactive
N#Cc1c(N2CCN(c3ccccc3O)CC2)c2c(oc1=O)-c1ccccc1C2	82.2	60	37.8	14.2	–
N#Cc1c(N2CCN(c3ccccc3O)CC2)cc(-c2ccccc2)c2c1CSC2	87.8	–	–	82.1	inhibition (Leishmania donovani [2]): inactive; inhibition (Leishmania donovani [4]): inactive
COc1ccc(-c2cc(N3CCN(c4ccccc4Cl)CC3)c(C#N)c(=O)o2)cc1	69.2	62.5	51	60.3	–
N#Cc1c(N2CCN(c3ccccc3O)CC2)cc(-c2ccc(Br)s2)oc1=O	88.1	85.1	74.8	52.1	IC50 (Leishmania donovani [6]): 13 µM
N#Cc1c(N2CCN(c3ccccc3Cl)CC2)cc(-c2ccccc2)oc1=O	72.9	73.7	49.2	46.9	–
N#Cc1c(N2CCN(c3cccc(Cl)c3)CC2)cc(-c2ccccc2)oc1=O	57.3	72.1	47.4	44	–
N#Cc1c(N2CCN(c3ccccc3O)CC2)cc(-c2cccs2)oc1=O	90.2	89.3	84.7	81.3	IC50 (Leishmania donovani [6]): 15.3 µM; Activity (Leishmania donovani [7]): Tde; Activity (Leishmania donovani [8]): Tde; CC50 at 72 h [9]: 311 µM; Activity (Leishmania donovani [10]): Active; Activity (Leishmania donovani [11]): >89%; Activity (Leishmania donovani [12]): Active; Activity (Leishmania donovani [13]): Dose-Dependent Effect
N#Cc1c(N2CCN(c3ccccc3O)CC2)cc(-c2cccs2)c2c1CCSC2	–	72.6	65	–	inhibition (Leishmania donovani [1]): inactive; inhibition (Leishmania donovani [3]): inactive
N#Cc1c(N2CCN(c3ccccc3O)CC2)cc(-c2cccc3ccccc23)oc1=O	78.6	80.8	71.4	77.3	IC50 (Leishmania donovani [6]): 13 µM
N#Cc1c(N2CCN(c3ccccc3O)CC2)c2c(oc1=O)-c1ccccc1CC2	81.3	64.8	37.8	35.9	–
N#Cc1c(N2CCN(c3ccccc3Cl)CC2)cc(-c2ccc(Cl)cc2)oc1=O	58.3	71	73.1	55.2	–
N#Cc1c2c(c3c(c1N1CCN(c4ccccc4O)CC1)Cc1ccccc1-3)CSC2	–	57.3	45.5	–	inhibition (Leishmania donovani [1]): inactive; inhibition (Leishmania donovani [3]): inactive
c1ccc2[nH]c(-c3ccc(N4CCN(c5ccc(-c6nc7ccccc7[nH]6)cc5)CC4)cc3)nc2c1	–	–	–	–	IC50 (Leishmania donovani [14]): 410 nM
N#Cc1c(N2CCN(c3ccccc3Cl)CC2)cc(-c2ccc(Br)cc2)oc1=O	66.5	68.5	60.5	57.9	–
Cc1ccc(-c2cc(N3CCN(c4ccccc4O)CC3)c(C#N)c(=O)o2)cc1	72.8	83.2	77.3	54.7	IC50 (Leishmania donovani [6]): 13 µM
